Assay results published in ChEMBL document CHEMBL3120060, “Synthesis, in vitro anticancer evaluation and in silico studies of novel imidazo[2,1-b]thiazole derivatives bearing pyrazole moieties” (2014).

Assays:
Type in all cases: functional
SNB-19 = experiment: Cytotoxicity against human SNB19 cells assessed as cell growth at 10 uM after 48 hrs by SRB assay; conditions: SNB-19, 48 h, read-out: Activity
How it was run: (§1)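 NCI-60 single-dose screen. Cell lines grown in RPMI 1640 with 5% FBS and 2 mM L-glutamine, plated at 5000–40,000 cells/well according to doubling time, then preincubated 24 h at 37 °C in 5% CO2. Compounds dissolved in DMSO, tested at 10^-5 M for 48 h. Adherent cells fixed with cold TCA (10% final) and stained with 0.4% SRB in 1% acetic acid. Growth expressed as percent of untreated control.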

SF-295 = experiment: Cytotoxicity against human SF295 cells assessed as cell growth at 10 uM after 48 hrs by SRB assay; conditions: SF-295, 48 h, read-out: Activity; how it was run: as §1
KM12 = experiment: Cytotoxicity against human KM12 cells assessed as cell growth at 10 uM after 48 hrs by SRB assay; conditions: KM12, 48 h, read-out: Activity; how it was run: as §1
COLO 205 = experiment: Cytotoxicity against human COLO205 cells assessed as cell growth at 10 uM after 48 hrs by SRB assay; conditions: COLO 205, 48 h, read-out: Activity; how it was run: as §1
NCI-H522 = experiment: Cytotoxicity against human NCI-H522 cells assessed as cell growth at 10 uM after 48 hrs by SRB assay; conditions: NCI-H522, 48 h, read-out: Activity; how it was run: as §1
NCI-H322M = experiment: Cytotoxicity against human NCI-H322M cells assessed as cell growth at 10 uM after 48 hrs by SRB assay; conditions: read-out: Activity; how it was run: as §1
NCI-H226 = experiment: Cytotoxicity against human NCI-H226 cells assessed as cell growth at 10 uM after 48 hrs by SRB assay; conditions: NCI-H226, 48 h, read-out: Activity; how it was run: as §1
HOP-92 = experiment: Cytotoxicity against human HOP92 cells assessed as cell growth at 10 uM after 48 hrs by SRB assay; conditions: HOP-92, 48 h, read-out: Activity; how it was run: as §1
A549 = experiment: Cytotoxicity against human A549 cells assessed as cell growth at 10 uM after 48 hrs by SRB assay; conditions: A549, 48 h, read-out: Activity; how it was run: as §1
K562 = experiment: Cytotoxicity against human K562 cells assessed as cell growth at 10 uM after 48 hrs by SRB assay; conditions: K562, 48 h, read-out: Activity; how it was run: as §1
HL-60(TB) = experiment: Cytotoxicity against human HL-60(TB) cells assessed as cell growth at 10 uM after 48 hrs by SRB assay; conditions: HL-60, 48 h, read-out: Activity
How it was run: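 NCI-60 single-dose screen: cells grown in RPMI 1640 with 5% FBS and 2 mM L-glutamine, plated at 5000–40,000 cells/well, preincubated 24 h at 37 °C, 5% CO2. Compound dissolved in DMSO, tested at 10^-5 M for 48 h. Cells TCA-fixed, sulforhodamine B stained. Growth expressed as percent of untreated control, referenced to time-zero plates.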

T47D = experiment: Cytotoxicity against human T47D cells assessed as cell growth at 10 uM after 48 hrs by SRB assay; conditions: read-out: Activity
How it was run: (§2)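 NCI-60 single-dose screen at 10^-5 M. Adherent lines are grown in RPMI 1640 with 5% FBS and 2 mM L-glutamine, seeded at 5000–40,000 cells/well by doubling time, and preincubated 24 h at 37 °C in 5% CO2. Drug is added from DMSO stock diluted in medium, then 48 h. Cells are fixed in cold TCA (final 10%) for 60 min and stained with 0.4% SRB in 1% acetic acid. Growth is expressed as % of untreated control using time-zero plates.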

[1] = Cytotoxicity against human Hs578T cells assessed as cell growth at 10 uM after 48 hrs by SRB assay; conditions: Hs-578T, read-out: Activity; how it was run: as §1
DU-145 = experiment: Cytotoxicity against human DU145 cells assessed as cell growth at 10 uM after 48 hrs by SRB assay; conditions: DU-145, 48 h, read-out: Activity; how it was run: as §1
PC-3 = experiment: Cytotoxicity against human PC3 cells assessed as cell growth at 10 uM after 48 hrs by SRB assay; conditions: PC-3, 48 h, read-out: Activity; how it was run: as §1
SN12C = experiment: Cytotoxicity against human SN12C cells assessed as cell growth at 10 uM after 48 hrs by SRB assay; conditions: read-out: Activity; how it was run: as §1
RXF 393 = experiment: Cytotoxicity against human RXF393 cells assessed as cell growth at 10 uM after 48 hrs by SRB assay; conditions: RXF 393, 48 h, read-out: Activity; how it was run: as §1
CAKI-1 = experiment: Cytotoxicity against human CAKI-1 cells assessed as cell growth at 10 uM after 48 hrs by SRB assay; conditions: CAKI-1, 48 h, read-out: Activity; how it was run: as §1
ACHN = experiment: Cytotoxicity against human ACHN cells assessed as cell growth at 10 uM after 48 hrs by SRB assay; conditions: read-out: Activity; how it was run: as §1
A498 = experiment: Cytotoxicity against human A498 cells assessed as cell growth at 10 uM after 48 hrs by SRB assay; conditions: A498, 48 h, read-out: Activity; how it was run: as §1
[2] = Cytotoxicity against human NCI-ADR-RES cells assessed as cell growth at 10 uM after 48 hrs by SRB assay; conditions: read-out: Activity; how it was run: as §1
OVCAR-8 = experiment: Cytotoxicity against human OVCAR8 cells assessed as cell growth at 10 uM after 48 hrs by SRB assay; conditions: OVCAR-8, 48 h, read-out: Activity; how it was run: as §1
[3] = Cytotoxicity against human OVCAR5 cells assessed as cell growth at 10 uM after 48 hrs by SRB assay; conditions: OVCAR-5, 48 h, read-out: Activity; how it was run: as §1
OVCAR-3 = experiment: Cytotoxicity against human OVCAR3 cells assessed as cell growth at 10 uM after 48 hrs by SRB assay; conditions: OVCAR-3, 48 h, read-out: Activity; how it was run: as §1
UACC-62 = experiment: Cytotoxicity against human UACC62 cells assessed as cell growth at 10 uM after 48 hrs by SRB assay; conditions: UACC-62, 48 h, read-out: Activity; how it was run: as §2
[4] = Cytotoxicity against human UACC257 cells assessed as cell growth at 10 uM after 48 hrs by SRB assay; conditions: UACC-257, 48 h, read-out: Activity; how it was run: as §2
SK-MEL-28 = experiment: Cytotoxicity against human SK-MEL-28 cells assessed as cell growth at 10 uM after 48 hrs by SRB assay; conditions: SK-MEL-28, 48 h, read-out: Activity; how it was run: as §1
SK-MEL-2 = experiment: Cytotoxicity against human SK-MEL-2 cells assessed as cell growth at 10 uM after 48 hrs by SRB assay; conditions: SK-MEL-2, 48 h, read-out: Activity; how it was run: as §1
MDA-MB-435 = experiment: Cytotoxicity against human MDA-MB-435 cells assessed as cell growth at 10 uM after 48 hrs by SRB assay; conditions: MDA-MB-435, 48 h, read-out: Activity; how it was run: as §1
Malme-3M = experiment: Cytotoxicity against human MALME-3M cells assessed as cell growth at 10 uM after 48 hrs by SRB assay; conditions: read-out: Activity; how it was run: as §1
LOX IMVI = experiment: Cytotoxicity against human LOXIMVI cells assessed as cell growth at 10 uM after 48 hrs by SRB assay; conditions: read-out: Activity; how it was run: as §1

Structure (SMILES)	growth at 10 µM (SNB-19) [%]	growth at 10 µM (SF-295) [%]	growth at 10 µM (KM12) [%]	growth at 10 µM (COLO 205) [%]	growth at 10 µM (NCI-H522) [%]	growth at 10 µM (NCI-H322M) [%]	growth at 10 µM (NCI-H226) [%]	growth at 10 µM (HOP-92) [%]	growth at 10 µM (A549) [%]	growth at 10 µM (K562) [%]	growth at 10 µM (HL-60(TB)) [%]	growth at 10 µM (T47D) [%]	growth at 10 µM [1] [%]	growth at 10 µM (DU-145) [%]	growth at 10 µM (PC-3) [%]	growth at 10 µM (SN12C) [%]	growth at 10 µM (RXF 393) [%]	growth at 10 µM (CAKI-1) [%]	growth at 10 µM (ACHN) [%]	growth at 10 µM (A498) [%]	also measured
Cc1cc(C)n(-c2cn3c(-c4ccc(Cl)cc4)csc3n2)n1	92.8	82.5	99.9	100	75.3	91	81.5	74.7	85.8	83.1	90.2	80.7	94.3	113	79.1	89	93.5	78.6	91	85.7	growth at 10 µM [2]: 100%; growth at 10 µM (OVCAR-8): 91.5%; growth at 10 µM [3]: 109%; growth at 10 µM (OVCAR-3): 107%; growth at 10 µM (UACC-62): 86.9%; growth at 10 µM [4]: 104%; growth at 10 µM (SK-MEL-28): 97.9%; growth at 10 µM (SK-MEL-2): 113%; growth at 10 µM (MDA-MB-435): 94.5%; growth at 10 µM (Malme-3M): 93.1%; growth at 10 µM (LOX IMVI): 91.9%
Cc1ccc(-c2csc3nc(-n4nc(C)cc4C)cn23)cc1	100	88.5	108	106	91.8	96.4	94.8	78	98.6	109	106	98.2	97	116	84.7	98.1	105	83.5	90.7	103	growth at 10 µM [2]: 98.5%; growth at 10 µM (OVCAR-8): 96%; growth at 10 µM [3]: 113%; growth at 10 µM (OVCAR-3): 115%; growth at 10 µM (UACC-62): 90.5%; growth at 10 µM [4]: 108%; growth at 10 µM (SK-MEL-28): 94.8%; growth at 10 µM (SK-MEL-2): 125%; growth at 10 µM (MDA-MB-435): 94.6%; growth at 10 µM (Malme-3M): 114%; growth at 10 µM (LOX IMVI): 92.8%
CC1=NN(c2cn3c(-c4ccccc4)csc3n2)C(=O)C1	90.8	69.4	102	102	89.2	92.1	101	66.5	101	83.4	89.2	89.4	106	106	77.6	96	109	79.9	91.2	96.6	growth at 10 µM [2]: 92.5%; growth at 10 µM (OVCAR-8): 105%; growth at 10 µM [3]: 96.7%; growth at 10 µM (OVCAR-3): 99.8%; growth at 10 µM (UACC-62): 91.1%; growth at 10 µM [4]: 102%; growth at 10 µM (SK-MEL-28): 102%; growth at 10 µM (SK-MEL-2): 102%; growth at 10 µM (MDA-MB-435): 92.9%; growth at 10 µM (Malme-3M): 107%; growth at 10 µM (LOX IMVI): 90.8%
O=C1CN2C(c3ccc(Cl)cc3)=CSC2=N1	100	80	100	108	87.5	93.8	110	111	92.5	79.7	94.2	92.1	111	102	101	94.9	111	81.3	95	70.2	growth at 10 µM [2]: 102%; growth at 10 µM (OVCAR-8): 96%; growth at 10 µM [3]: 97%; growth at 10 µM (OVCAR-3): 105%; growth at 10 µM (UACC-62): 88.7%; growth at 10 µM [4]: 96.3%; growth at 10 µM (SK-MEL-28): 95.7%; growth at 10 µM (SK-MEL-2): 98.2%; growth at 10 µM (MDA-MB-435): 87.8%; growth at 10 µM (Malme-3M): 99.3%; growth at 10 µM (LOX IMVI): 98.9%
